VLA-4 inh: inhibition in a human VLA-4 binding assay; P13612; VLA-4 expressing cells, ligand binding flow cytometry; inhibition, % (about 7 µM as worked out from the volumes in the protocol); hit rate 0.2% among 330,000; in the data active means inhibition above about 50%
SENP1 FRET inh: inhibitors of human SENP1 SUMO protease catalytic domain; Q9P0U3; recombinant SENP1 catalytic domain, CyPet-SUMO1-YPet FRET cleavage; inhibition, % at 10 µM; hit rate 0.21% among 360,000;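 active means inhibition at least 30% at 10 µM, raw YFP signal under a set limit, fluorescence ratio 0.5 to 1.5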;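 further: 0% = enzyme with DMSO and 100% = no enzyme wells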
Target sequence (Q9P0U3 419-644 limits assumed): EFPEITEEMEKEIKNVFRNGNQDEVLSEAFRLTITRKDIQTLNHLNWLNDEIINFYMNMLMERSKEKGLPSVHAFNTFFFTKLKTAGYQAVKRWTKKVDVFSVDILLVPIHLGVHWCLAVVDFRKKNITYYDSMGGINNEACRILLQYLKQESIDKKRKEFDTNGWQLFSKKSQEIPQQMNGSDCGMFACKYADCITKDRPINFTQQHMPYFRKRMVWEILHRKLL
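Test system: hSENP1 catalytic domain, recombinant; Amount: 20 pM final SENP1 enzyme; Medium: Tris pH 8 buffer plus EDTA, NaCl, BME, BSA, NP40, catalase; Schedule: 50 min enzyme reaction, room temperature, light-protected; Technique: FRET fluorescence in CFP and YFP emission channels; Controls: no-enzyme wells low, DMSO-plus-enzyme wells high control.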
Myeloid diff MLP: myeloid differentiation induction; AID 624256; calls only at 10 µM; hit rate 1% among 360,000; ER-HoxA9 myeloid progenitors, lysozyme-GFP differentiation, flow cytometry;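 active means normalized GFP-positive differentiation at or above the plate's own cutoff, the solvent-only control mean plus 3 SD; inconclusive means no clear call, values can overlap the other calls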;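 further: cells exposed to compound for four days before flow analysis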
Platelet DG rel: platelet dense granule release activity; inhibition, %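 (compounds screened at 7.5 µM in platelet-rich plasma)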; human platelet-rich plasma, SFLLRN dense granule ATP release, luminescence; hit rate 0.22% among 300,000; AID 1663;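 active means mean replicate score, as percent of positive control, at or above 50; inconclusive means mean below 50 but at least one replicate at or above 50; inactive means mean and every replicate below 50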
VLA-4 allo CP: confirmation of allosteric modulators of human VLA-4 integrin; shares compounds with VLA-4 inh; U937 cells, HUTS-21 LIBS mAb binding, flow cytometry; LDV ligand present at threefold Kd; inhibition, % at 6.7 µM; hit rate 2% among 1,300; in the data active means inhibition above about 40%;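 further: 0% = ligand without compound and 100% = no ligand background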
* hit, by the source's call; i = inactive; ? = inconclusive; . = no result given; + = active, no number. Most compounds without a hit are left out; they make up all but 1.5% or so of the library.

SMILES | VLA-4 inh | SENP1 FRET inh | Myeloid diff MLP | Platelet DG rel | VLA-4 allo CP
Cc1cn([C@H]2C[C@H](O)[C@@H](/C=C/C(=O)NCc3ccc(N(C)C)cc3)O2)c(=O)[nH]c1=O | . | -2 | i | . | .
O=C(Nc1ccc(CN2CCCCC2)cc1)c1sc2ccccc2c1Cl | 18 | 3 | i | -1 | .
COc1ccc(C(=O)N2CCC(C(=O)Nc3ccccc3OC)CC2)cc1 | 57* | 1 | i | 3 | -2
CCCCOCCCNC(=O)C[C@@H]1C[C@@]2(C(=O)OC)CCCCC=C2N(CCc2ccc(OC)c(OC)c2)C1=O | . | -1 | i | . | .
COc1ccc(C2=NO[C@@H]3[C@@H]4C[C@@H]([C@H]5C(=O)N(C)C(=O)[C@@H]45)[C@H]23)c(OC)c1 | 0 | 11 | i | 5 | .
CNC(=O)c1c(NC(=O)c2ccc(S(=O)(=O)N(C)c3ccccc3)cc2)sc2c1CCN(C(C)C)C2 | -178 | . | . | 0 | .
NC(=O)[C@H]1CC2(CC(c3cccc(NC(=O)[C@H]4CCC(=O)N4)c3)=NO2)CN1C(=O)c1ccccc1 (stereo not given in full) | 51* | 1 | i | 2 | 6
COc1ccc(-c2cc(C(=O)N3CCN(c4cccc(C)c4C)CC3)c3ccccc3n2)cc1OC | -8 | 0 | i | 3 | -2
O=C(Nc1ccccc1)c1cc(S(=O)(=O)N2CCCCC2)ccc1N1CCOCC1 | 19 | 1 | i | . | 0
COc1ccccc1-c1sc2cc3c(cc2c1-c1ccc(OCCN2CCOCC2)cc1)OCO3 | . | 1 | i | . | 0
CCc1nnc(NC(=O)/C=C/c2ccco2)s1 | 3 | 5 | i | -1 | .
CN1OC[C@@H]2CN(C(=O)CCc3ccccc3)[C@H](c3cccc(-c4ccccc4)c3)C[C@@H]21 | . | 0 | i | . | .
CCC(C)[C@H]1CNC(=O)C(=O)N1CCCc1cc(OC)c(OC)c(OC)c1 (stereo not given in full) | 12 | 2 | i | -2 | 10
Cc1cc(-c2nnc(SCC(=O)Nc3ccc(F)cc3F)n2N)n[nH]1 | 50* | 2 | i | -4 | 8
COc1ccc(C2C(C(C)=O)=C(C)N=c3s/c(=C/c4ccc5c(c4)OCO5)c(=O)n32)cc1 (stereo not given) | . | . | . | -6 | .
COc1ccc(-c2cc(C3CCN(c4ccc(C(C)=O)cc4[N+](=O)[O-])CC3)[nH]n2)cc1 | 59* | 0 | i | -11 | 16
Nc1nonc1-n1nnc(C(=O)N/N=C/c2ccc(O)cc2)c1CN1CCCCCC1 | 23 | -2 | i | 9 | .
C/C(=N\O)c1noc(C)c1C(=O)Nc1nccs1 | 17 | 2 | i | -33 | .
COc1ccc(CN2C(=O)C(CC(=O)NCCCCc3ccccc3)CC(C(=O)N3CCCCCC3)=C2C)cc1 (stereo not given) | . | -1 | i | . | .
COc1ccc(S(=O)(=O)NC(C)C(=O)NCc2ccc3c(c2)OCO3)cc1OC (stereo not given) | 6 | 1 | i | 1 | .
COC(=O)c1ccc(S(=O)(=O)N2CCCCCC2)n1C | -3 | 1 | i | -1 | .
O=C(c1cc(-c2ccco2)nc2ccccc12)N1CCCC(C(F)(F)F)C1 (stereo not given) | 5 | -3 | i | . | .
CCN=C1S/C(=C\c2ccc(N3CCOCC3)cc2C)C(=O)N1CC | 1 | -27 | i | -7 | .
O=[N+]([O-])c1cccc(-c2nnc3ccccn23)c1 | 4 | . | . | -8 | .
O=C(OCc1c(F)cccc1Cl)c1cccnc1Cl | 51* | 0 | i | -2 | 4
SMILES | VLA-4 inh | SENP1 FRET inh | Myeloid diff MLP | Platelet DG rel | VLA-4 allo CP
CC(C)(C)OC(=O)N1CCC(NC(=O)c2[nH]cnc2C(=O)Nc2ccccc2)CC1 | 13 | -1 | + | . | .
COc1ccccc1CNC(=O)c1cccs1 | 10 | -11 | i | -4 | .
C[C@H](CO)N1C[C@H](C)[C@@H](CN(C)Cc2ccc3c(c2)OCO3)Oc2cc(Br)ccc2S1(=O)=O | . | 0 | i | . | .
COc1cc(C(=O)N2CCC(C(=O)Nc3cccc(C(C)=O)c3)CC2)cc(OC)c1OC | 94* | 1 | i | 2 | 6
CSc1nc2nc(-c3ccccc3)cc(=O)n2[nH]1 | 93* | 0 | i | 14 | 5
COC(=O)c1c(C)[nH]c(C(=O)C(C)OC(=O)C2CC2)c1C (stereo not given) | 0 | 3 | i | . | -4
Nc1cccn2c(-c3ccc(Cl)c(Cl)c3)cnc12 | -4 | -30 | + | -3 | .
